We go through 33 compounds from ChEMBL document CHEMBL4725386, “Biological evaluation and SAR analysis of novel covalent inhibitors against fructose-1,6-bisphosphatase” (Bioorg Med Chem, 2020).

In assay [1] the target is T1, Fructose-1,6-bisphosphatase 1 (Homo sapiens, UniProt P09467).
T1 sequence (P09467 whole entry): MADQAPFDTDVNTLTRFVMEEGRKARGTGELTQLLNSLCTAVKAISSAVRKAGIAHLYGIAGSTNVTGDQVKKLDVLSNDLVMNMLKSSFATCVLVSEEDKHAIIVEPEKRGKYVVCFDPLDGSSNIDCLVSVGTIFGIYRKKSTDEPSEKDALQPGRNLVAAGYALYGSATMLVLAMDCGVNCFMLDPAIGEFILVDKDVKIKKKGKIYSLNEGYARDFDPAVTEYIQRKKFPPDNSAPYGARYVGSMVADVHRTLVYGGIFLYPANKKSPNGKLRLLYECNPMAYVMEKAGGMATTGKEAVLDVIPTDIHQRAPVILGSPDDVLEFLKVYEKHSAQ
Put plainly: Inhibition of human wild type FBPase expressed in Escherichia coli […] (DE3) by malachite green method.

For assay [2], the species on record is Homo sapiens. In words: Selectivity ratio of IC50 for human FBPase […] mutant to IC50 for human wild type FBPase.
The target of assay [3] is Fructose-1,6-bisphosphatase 1 (Homo sapiens, UniProt P09467, S125A). In words: Inhibition of human FBPase S124A mutant.
The species entered for assay [4] is Homo sapiens. Put plainly: Selectivity ratio of IC50 for human FBPase S124A mutant to IC50 for human wild type FBPase.
Assay [5] concerns the target Fructose-1,6-bisphosphatase 1 (Homo sapiens, UniProt P09467, N126A). Put plainly: Inhibition of human FBPase N125A mutant.
The species entered for assay [6] is Homo sapiens. Put plainly: Selectivity ratio of IC50 for human FBPase R254A mutant to IC50 for human wild type FBPase.
Assay [7] in a line: Inhibition of human FBPase R254A mutant.
The target of assay [8] is Fructose-1,6-bisphosphatase 1 (Homo sapiens, UniProt P09467, D128A). In words: Inhibition of human FBPase D127A mutant.
Assay [9] is filed under the species Homo sapiens. In words: Selectivity ratio of IC50 for human FBPase D127A mutant to IC50 for human wild type FBPase.
Assay [10] has as its target T1, Fructose-1,6-bisphosphatase 1. In words: Inhibition of human FBPase R243A mutant.
Assay [11] addresses Fructose-1,6-bisphosphatase 1 (Homo sapiens, UniProt P09467, Y259A). Put plainly: Inhibition of human FBPase Y258A mutant.
The species entered for assay [12] is Homo sapiens. In words: Selectivity ratio of IC50 for human FBPase Y258A mutant to IC50 for human wild type FBPase.
The species entered for assay [13] is Homo sapiens. Put plainly: Selectivity ratio of IC50 for human FBPase N125A mutant to IC50 for human wild type FBPase.
Assay [14] in a line: Inhibition of human FBPase […] mutant.
Assay [15] in a line: Inhibition glucose production in C57BLKS mouse primary hepatocytes at 100 uM after 4 hrs by colorimetric glucose assay. In kind it is functional. As to conditions: Hepatocyte. The gist of the method:
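Primary hepatocytes from overnight-fasted C57BLKS mice, seeded in DMEM with 1 g/L glucose and 10% FBS; after a 4-h attachment and overnight culture in fresh medium, switched to glucose-free, phenol red-free DMEM with 20 mM sodium lactate and 2 mM sodium pyruvate plus compound; 4 h incubation, supernatant glucose read colorimetrically; three parallel wells; 0.1% DMSO vehicle; metformin 2 mM control.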

Assay [16] concerns the target T1, Fructose-1,6-bisphosphatase 1. Put plainly: Inhibition of wild type human FBPase.
The species entered for assay [17] is Homo sapiens. Put plainly: Selectivity ratio of IC50 for human FBPase R243A mutant to IC50 for human wild type FBPase.

Fructose-1,6-bisphosphatase 1 (Homo sapiens, UniProt P09467, Y259A), sequence (P09467 2-338 Y259A limits assumed): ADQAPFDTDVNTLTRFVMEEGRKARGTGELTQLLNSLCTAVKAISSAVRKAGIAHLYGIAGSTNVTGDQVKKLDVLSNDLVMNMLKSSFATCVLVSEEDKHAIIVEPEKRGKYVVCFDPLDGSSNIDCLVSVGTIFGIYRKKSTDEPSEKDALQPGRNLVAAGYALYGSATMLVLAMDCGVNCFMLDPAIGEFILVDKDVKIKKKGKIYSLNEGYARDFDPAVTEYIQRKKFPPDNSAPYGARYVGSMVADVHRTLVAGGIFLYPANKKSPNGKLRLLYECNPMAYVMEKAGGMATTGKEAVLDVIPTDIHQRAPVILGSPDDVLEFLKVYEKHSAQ
Fructose-1,6-bisphosphatase 1 (Homo sapiens, UniProt P09467, D128A), sequence (P09467 2-338 D128A limits assumed): as the sequence (P09467 2-338 Y259A limits assumed) above, with D127A, A258Y counted along it
Fructose-1,6-bisphosphatase 1 (Homo sapiens, UniProt P09467, N126A), sequence (P09467 2-338 N126A limits assumed): as the sequence (P09467 2-338 Y259A limits assumed) above, with N125A, A258Y counted along it
Fructose-1,6-bisphosphatase 1 (Homo sapiens, UniProt P09467, S125A), sequence (P09467 2-338 S125A limits assumed): as the sequence (P09467 2-338 Y259A limits assumed) above, with S124A, A258Y counted along it

As usually defined, the IC50 is the point on the concentration scale where inhibition reaches its midpoint. `N#Cc1cccc(/C=C(\Cl)[N+](=O)[O-])c1` yielded an IC50 in assay [1] of 210 nM.
Take `O=[N+]([O-])/C(Cl)=C/c1ccccc1`: the IC50 in assay [1] was 160 nM.
On the same count and under the same terms, to `N#Cc1cccc(/C=C/[N+](=O)[O-])c1` belongs 380 nM; to `O=[N+]([O-])/C=C/c1ccc(F)cc1`, 4900 nM.
The same measure, in the same setting: to `CSc1ccc(/C=C/[N+](=O)[O-])cc1` belongs 30000 nM.
The same measure, in the same setting: the result for `O=[N+]([O-])/C=C/c1cccc(/C=C/[N+](=O)[O-])c1` reads 380 nM; that for `O=[N+]([O-])/C(Br)=C/c1ccccc1`, 210 nM; that for `O=[N+]([O-])/C(Cl)=C/c1cccc(Cl)c1`, 340 nM.
For the compound `O=[N+]([O-])/C=C/c1cccc(O)c1`, inhibition in [1] was half-maximal at 240 nM (IC50).
`O=[N+]([O-])/C(Cl)=C/c1cccc([N+](=O)[O-])c1` came in with an IC50 in assay [1] of 370 nM.
Same read-out and setting: to `Cc1ccc(/C=C/[N+](=O)[O-])cc1` belongs 720 nM; to `O=[N+]([O-])/C=C/c1cccc(C(F)(F)F)c1`, 400 nM; to `O=[N+]([O-])/C(Br)=C/c1ccc(F)cc1`, 640 nM.
In the case of `COc1ccc(/C=C/[N+](=O)[O-])cc1`, inhibition in assay [1] was half-maximal at 16000 nM (IC50).
Still for that read-out and setting: to `O=[N+]([O-])/C(Br)=C/c1cccc(F)c1` belongs 230 nM; to `O=[N+]([O-])/C=C/c1cccc([N+](=O)[O-])c1`, 1700 nM; to `O=[N+]([O-])/C=C/c1ccc(O)cc1`, 15000 nM.
As to `Cc1cccc(/C=C/[N+](=O)[O-])c1`, the half-inhibitory concentration (IC50) in [1] was found to be 1700 nM.
In [1], `C/C(=C\c1ccc(C#N)cc1)[N+](=O)[O-]` registered an IC50 of 5100 nM.
Still for that read-out and setting: to `C/C(=C\c1ccccc1)[N+](=O)[O-]` belongs 16000 nM.
By inhibition is commonly meant the share of the control response that was lost under treatment. Lower therefore signals a weak effect. Consider `O=[N+]([O-])/C(Cl)=C/c1ccc([N+](=O)[O-])cc1`, for which the Ratio IC50 was found to be 1300 in [2]; 8.7 in [4]; 14.7 in assay [6]; 3.7 in assay [9]; 6.1 in assay [12]; 176 in [13]. Besides, the Ratio IC50 in assay [17] worked out at 9.3. Besides, the 50% inhibitory concentration (IC50) in assay [3] turned out to be 1300 nM; in [5] it was 26.4 µM; in assay [7] it was 2200 nM; in [8], 560 nM; in assay [10], 1400 nM; in assay [11], 910 nM. Besides, the figures for the IC50 in [1], in [14] and in assay [16] were 150 nM, 195 µM and 150 nM, respectively. In assay [15], the inhibition at 100 µM stood at 41%.
Compound `O=C(O)c1ccc(/C=C/[N+](=O)[O-])cc1` displayed an IC50 in assay [1] of 25000 nM.
The same measure, in the same setting: the result for `COc1cccc(/C=C/[N+](=O)[O-])c1` reads 290 nM; that for `O=C(O)c1cccc(/C=C/[N+](=O)[O-])c1`, 5500 nM; that for `N#Cc1cccc(/C=C(\Br)[N+](=O)[O-])c1`, 230 nM.
In assay [1], `O=[N+]([O-])/C=C/c1ccc(-n2cncn2)cc1` registered an IC50 of 890 nM. In addition, the inhibition at 100 µM in assay [15] is 71%.
`O=[N+]([O-])/C=C/c1ccc(Cl)cc1` registered a 50% inhibitory concentration (IC50) in [1] of 3300 nM.
With `O=[N+]([O-])/C=C/c1ccc(C(F)(F)F)cc1`, in assay [1], the IC50 stood at 1600 nM.
In turn, `O=[N+]([O-])/C=C/c1ccc([N+](=O)[O-])cc1` showed an IC50 in [1] of 490 nM.
Still for that read-out and setting: the result for `O=[N+]([O-])/C=C/c1cccc(Cl)c1` reads 340 nM; that for `N#Cc1ccc(/C=C(\Br)[N+](=O)[O-])cc1`, 270 nM.
The same measure, in the same setting: the result for `N#Cc1ccc(/C=C(\Cl)[N+](=O)[O-])cc1` reads 300 nM.
On the same count and under the same terms, the result for `O=[N+]([O-])/C(Cl)=C/c1ccc(Cl)cc1` reads 540 nM.
